Data from ChEMBL document CHEMBL3232764, “Influence of the adamantyl moiety on the activity of biphenylacrylohydroxamic acid-based HDAC inhibitors” (Eur J Med Chem, 2014).
Activity calls are given as the source filed them. The rule behind the calls is not given here.

Tests used:
[1] = target: T1, Protein deacetylase HDAC6 (Homo sapiens, UniProt Q9UBN7); test: Inhibition of human HDAC6 using fluorogenic tetrapeptide RHKKAc as substrate
T1 sequence (Q9UBN7 whole entry): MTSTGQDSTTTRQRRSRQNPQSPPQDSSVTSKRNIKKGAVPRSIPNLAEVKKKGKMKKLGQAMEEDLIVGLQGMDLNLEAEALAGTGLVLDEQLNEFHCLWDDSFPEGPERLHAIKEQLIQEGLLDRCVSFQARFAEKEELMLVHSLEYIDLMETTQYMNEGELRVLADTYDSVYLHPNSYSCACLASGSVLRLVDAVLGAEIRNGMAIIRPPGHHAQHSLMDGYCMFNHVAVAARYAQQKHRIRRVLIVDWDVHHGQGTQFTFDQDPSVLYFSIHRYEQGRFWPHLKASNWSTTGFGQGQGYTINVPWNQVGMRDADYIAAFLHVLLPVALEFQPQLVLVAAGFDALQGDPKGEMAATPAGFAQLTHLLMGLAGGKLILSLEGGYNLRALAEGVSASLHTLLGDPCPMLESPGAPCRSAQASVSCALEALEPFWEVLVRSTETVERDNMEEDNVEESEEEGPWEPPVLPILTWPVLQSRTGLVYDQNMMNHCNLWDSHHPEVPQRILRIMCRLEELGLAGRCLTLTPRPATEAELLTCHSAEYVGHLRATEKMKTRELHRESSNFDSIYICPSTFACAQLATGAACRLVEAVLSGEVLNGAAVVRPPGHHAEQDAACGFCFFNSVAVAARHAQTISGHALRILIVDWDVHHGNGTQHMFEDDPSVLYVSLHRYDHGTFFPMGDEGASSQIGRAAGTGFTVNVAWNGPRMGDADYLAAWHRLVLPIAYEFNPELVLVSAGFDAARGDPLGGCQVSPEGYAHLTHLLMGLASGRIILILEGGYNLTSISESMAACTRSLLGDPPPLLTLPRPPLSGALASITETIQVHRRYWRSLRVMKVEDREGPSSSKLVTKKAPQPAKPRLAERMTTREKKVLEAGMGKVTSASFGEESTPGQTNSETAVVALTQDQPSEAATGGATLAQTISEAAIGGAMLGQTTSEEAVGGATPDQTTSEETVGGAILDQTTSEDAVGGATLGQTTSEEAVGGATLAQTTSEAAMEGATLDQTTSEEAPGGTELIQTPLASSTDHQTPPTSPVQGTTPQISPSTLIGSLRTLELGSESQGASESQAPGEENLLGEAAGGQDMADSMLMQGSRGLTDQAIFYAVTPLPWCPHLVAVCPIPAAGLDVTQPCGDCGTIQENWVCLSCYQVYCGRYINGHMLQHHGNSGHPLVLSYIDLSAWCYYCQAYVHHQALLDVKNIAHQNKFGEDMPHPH

[2] = tested on: IGROV-1; test: Antiproliferative activity against human IGROV1 cells assessed as growth inhibition after 72 hrs; assay type: functional, cell-based; conditions: IGROV-1, 72 h
Outline: (§1)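 Log-phase cells seeded in duplicate in 6-well plates; drug added 24 h after seeding. Cells harvested 72 h after drug exposure and counted with a cell counter. IC50 = drug concentration giving 50% reduction in cell number versus untreated control.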

[3] = Antiproliferative activity against p53 defective cis-platinum-resistant human IGROV1/Pt1 cells assessed as growth inhibition after 72 hrs; assay type: functional, cell-based; conditions: IGROV-1/Pt1, 72 h; outline: as §1
[4] = tested on: IGROV-1; test: Cell cycle arrest in human IGROV1 cells assessed as accumulation at G1 phase at IC80 after 24 hrs by propidium iodide staining-based flow cytometry (reference value: 49.98%); assay type: functional
Outline: (§2)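 Cell-cycle distribution in IGROV-1 cells read by flow cytometry of propidium iodide–stained cells.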

[5] = target: Histone deacetylase 1 (Homo sapiens, UniProt Q13547); test: Inhibition of human HDAC1 using fluorogenic tetrapeptide RHKKAc as substrate
Chain of Histone deacetylase 1 (Q13547 whole entry): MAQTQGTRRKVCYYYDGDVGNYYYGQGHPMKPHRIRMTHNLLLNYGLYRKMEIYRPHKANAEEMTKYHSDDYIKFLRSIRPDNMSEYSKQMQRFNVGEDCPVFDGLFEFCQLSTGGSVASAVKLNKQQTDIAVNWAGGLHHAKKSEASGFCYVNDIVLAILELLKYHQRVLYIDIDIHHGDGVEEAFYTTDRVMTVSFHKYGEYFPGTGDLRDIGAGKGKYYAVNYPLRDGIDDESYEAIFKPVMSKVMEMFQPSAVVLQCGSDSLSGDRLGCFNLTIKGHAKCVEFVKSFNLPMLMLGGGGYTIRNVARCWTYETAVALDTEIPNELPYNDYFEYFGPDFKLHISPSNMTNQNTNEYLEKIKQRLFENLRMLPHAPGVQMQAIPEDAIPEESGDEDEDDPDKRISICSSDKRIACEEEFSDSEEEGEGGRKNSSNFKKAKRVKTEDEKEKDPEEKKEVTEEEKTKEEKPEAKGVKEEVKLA

[6] = target: T2, Protein deacetylase HDAC6 (Homo sapiens) (UniProt Q9UBN7); test: Inhibition of HDAC6 in human IGROV1 cells assessed as increase in tubulin acetylation at IC80 after 4 to 24 hrs by Western blot analysis; assay type: cell-based; conditions: IGROV-1
T2 sequence (whole entry): T1 sequence (Q9UBN7 whole entry)
Outline: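 Cells treated with various concentrations of HDAC inhibitors, collected, lysed and analysed by Western blotting.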

[7] = Cell cycle arrest in human IGROV1 cells assessed as accumulation at G2/M phase at IC80 after 24 hrs by propidium iodide staining-based flow cytometry (reference value: 13.21%); assay type: functional; conditions: IGROV-1; outline: as §2
[8] = tested on: IGROV-1; test: Cell cycle arrest in human IGROV1 cells assessed as accumulation at S phase at IC80 after 24 hrs by propidium iodide staining-based flow cytometry (reference value: 36.81%); assay type: functional; outline: as §2
[9] = cells; assay type: functional, cell-based; conditions: Homo sapiens, NCI-H460, 72 h
[10] = target: Histone deacetylase 2 (Homo sapiens, UniProt Q92769); assay type: cell-based, HeLa
Chain of Histone deacetylase 2 (Q92769 whole entry): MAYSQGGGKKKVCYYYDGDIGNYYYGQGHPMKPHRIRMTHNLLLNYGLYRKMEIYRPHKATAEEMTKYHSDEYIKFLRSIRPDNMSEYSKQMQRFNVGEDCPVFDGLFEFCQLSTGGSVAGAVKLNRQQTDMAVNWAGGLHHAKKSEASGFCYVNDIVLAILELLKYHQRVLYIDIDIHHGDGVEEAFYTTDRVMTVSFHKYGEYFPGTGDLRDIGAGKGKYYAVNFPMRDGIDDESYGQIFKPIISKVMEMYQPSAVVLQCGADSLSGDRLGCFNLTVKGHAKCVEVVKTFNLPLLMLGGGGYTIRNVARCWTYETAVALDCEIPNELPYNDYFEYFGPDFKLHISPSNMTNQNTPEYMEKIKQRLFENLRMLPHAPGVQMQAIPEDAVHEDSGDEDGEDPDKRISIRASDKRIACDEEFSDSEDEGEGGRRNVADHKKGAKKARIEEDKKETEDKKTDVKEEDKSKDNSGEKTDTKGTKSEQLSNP

[11] = target: T3, Histone deacetylase 7 (Homo sapiens, UniProt Q8WUI4); test: Inhibition of human HDAC7 using fluorogenic tetrapeptide RHKKAc as substrate
T3 sequence (Q8WUI4 whole entry): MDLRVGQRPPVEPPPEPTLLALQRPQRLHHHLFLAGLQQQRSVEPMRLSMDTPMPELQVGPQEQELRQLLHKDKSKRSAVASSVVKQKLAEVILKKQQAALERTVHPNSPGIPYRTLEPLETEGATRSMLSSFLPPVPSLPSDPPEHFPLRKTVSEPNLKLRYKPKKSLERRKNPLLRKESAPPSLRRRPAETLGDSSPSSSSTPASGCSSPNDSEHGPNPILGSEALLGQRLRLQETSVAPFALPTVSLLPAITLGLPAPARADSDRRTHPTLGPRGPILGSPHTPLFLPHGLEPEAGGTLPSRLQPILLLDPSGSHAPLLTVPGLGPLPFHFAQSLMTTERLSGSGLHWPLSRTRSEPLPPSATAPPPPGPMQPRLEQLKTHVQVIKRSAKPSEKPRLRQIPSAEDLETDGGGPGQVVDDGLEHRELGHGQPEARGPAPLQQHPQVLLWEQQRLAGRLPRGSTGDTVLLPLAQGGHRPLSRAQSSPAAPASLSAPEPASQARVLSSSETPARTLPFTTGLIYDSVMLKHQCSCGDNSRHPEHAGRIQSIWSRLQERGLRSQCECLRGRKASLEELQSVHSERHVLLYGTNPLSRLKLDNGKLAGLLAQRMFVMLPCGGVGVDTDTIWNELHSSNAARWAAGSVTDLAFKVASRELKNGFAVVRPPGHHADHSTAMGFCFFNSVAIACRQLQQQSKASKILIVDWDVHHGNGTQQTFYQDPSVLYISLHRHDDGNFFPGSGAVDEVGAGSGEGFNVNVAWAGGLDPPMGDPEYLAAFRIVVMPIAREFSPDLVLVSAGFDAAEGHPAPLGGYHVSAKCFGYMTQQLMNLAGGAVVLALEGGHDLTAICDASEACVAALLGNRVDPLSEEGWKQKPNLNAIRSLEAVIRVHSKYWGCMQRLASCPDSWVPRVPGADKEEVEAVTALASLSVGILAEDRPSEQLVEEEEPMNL

| IC50 [1] [µM] | IC50 [5] [µM] | Activity [6] | IC50 [9] [µM] | IC50 [10] [µM] | IC50 [11] [µM] | SMILES | IC50 [2] [µM] | IC50 [3] [µM] | Activity [4] [%] | Activity [7] [%] | Activity [8] [%] |
| --- | --- | --- | --- | --- | --- | --- | --- | --- | --- | --- | --- |
| 16.7 | 60.1 | inactive | 1.4 | > 10 |  | COc1ccc(-c2ccc(/C=C/C=C/C(=O)NO)cc2)cc1C12CC3CC(CC(C3)C1)C2 | 1.3 | 2.03 | 70.35 | 7.46 | 22.18 |
| 3.26 | > 100 |  |  |  | > 100 | COc1ccc(-c2ccc(/C=C/C=C/C(=O)NO)cc2)cc1 |  |  |  |  |  |
